Consider 21 molecules from ChEMBL document CHEMBL1152746, “Inhibitors of adenosine consuming parasites through polymer-assisted solution phase synthesis of lipophilic 5'-amido-5'-deoxyadenosine derivatives” (Bioorg Med Chem, 2009).

For the experiment, the system named is Plasmodium falciparum. Description: Antiplasmodial activity against Plasmodium falciparum K1 as [3H]hypoxanthine uptake. The class given is functional, organism-based. The conditions noted are these: K1, 72 h. The method in brief:
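Erythrocytic stages of chloroquine- and pyrimethamine-resistant K1 strain grown in washed human A+ red cells, 2.5% hematocrit, 0.3% parasitemia. Medium was hypoxanthine-free RPMI 1640 with HEPES, NaHCO3, neomycin and AlbuMAX. DMSO stocks (10 mg/mL) tested as serial doubling dilutions for 48 h at 37 °C under 4% CO2, 3% O2, 93% N2. [3H]hypoxanthine then added for 24 h, cells harvested onto filters, scintillation counted.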
Broadly, the IC50 is the point on the concentration scale where inhibition reaches its midpoint. Read a high IC50 as a need for much substance. `O=C(CCCOc1ccccc1)NC[C@H]1O[C@@H](n2cnc3c(NCc4ccc(Oc5ccccc5)cc4)ncnc32)[C@H](O)[C@@H]1O` yielded an IC50 of 2800 nM. The molecule `O=C(Cc1cccc2ccccc12)NC[C@H]1O[C@@H](n2cnc3c(NCc4ccc(Oc5ccccc5)cc4)ncnc32)[C@H](O)[C@@H]1O` returned an IC50 of 300 nM. `O=C(NC[C@H]1O[C@@H](n2cnc3c(NCc4ccc(Oc5ccccc5)cc4)ncnc32)[C@H](O)[C@@H]1O)c1ccc(Oc2ccccc2)cc1` displayed an IC50 of 3300 nM. Compared with the last molecule, the IC50 is about 11-fold higher. `O=C(NC[C@H]1O[C@@H](n2cnc3c(NCc4ccc(Oc5ccccc5)cc4)ncnc32)[C@H](O)[C@@H]1O)c1cc(Cl)cc(Cl)c1` gave an IC50 of 3500 nM. The IC50 values of the last two molecules are within 1.5-fold of each other. Next, `O=C(NC[C@H]1O[C@@H](n2cnc3c(NCc4ccc(Oc5ccccc5)cc4)ncnc32)[C@H](O)[C@@H]1O)c1ccc2c(c1)[nH]c(=O)n2Cc1ccccn1`: 2100 nM; `COc1cccc(CC(=O)NC[C@H]2O[C@@H](n3cnc4c(NCc5ccc(Oc6ccccc6)cc5)ncnc43)[C@H](O)[C@@H]2O)c1`: 3400 nM; `O=C(NC[C@H]1O[C@@H](n2cnc3c(NCc4ccc(Oc5ccccc5)cc4)ncnc32)[C@H](O)[C@@H]1O)c1ccc2c(c1)[nH]c(=O)n2COc1ccccc1`: 3300 nM. In turn, `O=C(CCCc1c[nH]c2ccccc12)NC[C@H]1O[C@@H](n2cnc3c(NCc4ccc(Oc5ccccc5)cc4)ncnc32)[C@H](O)[C@@H]1O` returned an IC50 of more than 8500 nM.

`CC(C)=CC(=O)NC[C@H]1O[C@@H](n2cnc3c(NCc4ccc(Oc5ccccc5)cc4)ncnc32)[C@H](O)[C@@H]1O`: the IC50 was 4300 nM.

As for `CC(C)CCC(=O)NC[C@H]1O[C@@H](n2cnc3c(NCc4ccc(Oc5ccccc5)cc4)ncnc32)[C@H](O)[C@@H]1O`, the IC50 was 4600 nM. Next, `O=C(NC[C@H]1O[C@@H](n2cnc3c(NCc4ccc(Oc5ccccc5)cc4)ncnc32)[C@H](O)[C@@H]1O)c1ccc2c(c1)ncn2Cc1ccccn1`: 4000 nM. Next, `COCCCn1c(=O)[nH]c2cc(C(=O)NC[C@H]3O[C@@H](n4cnc5c(NCc6ccc(Oc7ccccc7)cc6)ncnc54)[C@H](O)[C@@H]3O)ccc21`: 900 nM. `C=CCn1cnc2cc(C(=O)NC[C@H]3O[C@@H](n4cnc5c(NCc6ccc(Oc7ccccc7)cc6)ncnc54)[C@H](O)[C@@H]3O)ccc21` came in with an IC50 of 2700 nM. Molecule `O=C(CCCc1ccccc1)NC[C@H]1O[C@@H](n2cnc3c(NCc4ccc(Oc5ccccc5)cc4)ncnc32)[C@H](O)[C@@H]1O` gave an IC50 of 2600 nM. `O=C(Cc1cccc(Cl)c1)NC[C@H]1O[C@@H](n2cnc3c(NCc4ccc(Oc5ccccc5)cc4)ncnc32)[C@H](O)[C@@H]1O` yielded an IC50 of 3100 nM. In turn, `O=C(NC[C@H]1O[C@@H](n2cnc3c(NCc4ccc(Oc5ccccc5)cc4)ncnc32)[C@H](O)[C@@H]1O)c1ccc2c(c1)ncn2Cc1cccc2ccccc12` gave an IC50 of 2200 nM.

In turn, `CCCCCn1cnc2cc(C(=O)NC[C@H]3O[C@@H](n4cnc5c(NCc6ccc(Oc7ccccc7)cc6)ncnc54)[C@H](O)[C@@H]3O)ccc21` had an IC50 of 1500 nM. `CCCCn1c(=O)[nH]c2cc(C(=O)NC[C@H]3O[C@@H](n4cnc5c(NCc6ccc(Oc7ccccc7)cc6)ncnc54)[C@H](O)[C@@H]3O)ccc21` showed an IC50 of 3100 nM.

In the case of `COCCCn1cnc2cc(C(=O)NC[C@H]3O[C@@H](n4cnc5c(NCc6ccc(Oc7ccccc7)cc6)ncnc54)[C@H](O)[C@@H]3O)ccc21`, the midpoint of inhibition, the IC50, lay at 2600 nM. Molecule `O=C(NC[C@H]1O[C@@H](n2cnc3c(NCc4ccc(Oc5ccccc5)cc4)ncnc32)[C@H](O)[C@@H]1O)c1ccc2c(c1)[nH]c(=O)n2CCC1=CCCCC1` returned an IC50 of 2900 nM. The same measure for `CCN(CC)CCCC(C)Nc1ccnc2cc(Cl)ccc12` (stereo unspecified) [CHLOROQUINE]: 900 nM.
